Most compounds without a hit are left out; they make up all but 4.1% or so of the library.
MC4R antagonist – MC4R antagonists of cAMP signaling, primary screen, cell-based, TR-FRET, antagonist arm of biased-ligand search; Melanocortin receptor 4 (Homo sapiens), P32245; MC4R-expressing cells, MTII-stimulated cAMP, LANCE TR-FRET; inhibition, % at 6.5 µM; 360,000 compounds, 0.48% hits;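 active = inhibition above its plate's cutoff, the mean of tested wells on that plate plus 3 SD, cut at about 29% in these data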;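 note: 0% = Melanotan II alone and 100% = Melanotan II plus saturating MCL0020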
Target sequence (P32245 whole entry, looked up): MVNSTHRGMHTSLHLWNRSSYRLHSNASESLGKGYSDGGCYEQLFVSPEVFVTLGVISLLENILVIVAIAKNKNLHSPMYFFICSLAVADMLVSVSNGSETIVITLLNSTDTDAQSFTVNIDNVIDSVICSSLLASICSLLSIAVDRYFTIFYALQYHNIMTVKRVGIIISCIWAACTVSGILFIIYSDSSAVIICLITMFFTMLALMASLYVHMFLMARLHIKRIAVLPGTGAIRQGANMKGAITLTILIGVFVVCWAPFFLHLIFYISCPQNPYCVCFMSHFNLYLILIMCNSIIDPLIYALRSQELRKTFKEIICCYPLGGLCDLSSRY
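Test system: U2OS cells stably expressing human melanocortin 4 receptor (MC4R); also added: Melanotan II challenge; compound: 6.5 µM single dose; timing: 30-min compound preincubation, 1-h Melanotan II challenge, 1-h detection, room temperature; signal: Eu-cAMP/anti-cAMP TR-FRET, emission 671 nm; repeats: one well per compound, no replicates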
ATG4B inh – ATG4B protease inhibitors, primary screen, biochemical, fluorescence, uHTS. Cysteine protease ATG4B (Homo sapiens), Q9Y4P1. ATG4B cleavage of LC3-PLA2, NBD-HPC fluorescence, 1 h. inhibition, % at 8.33 µM. 340,000 compounds, 0.51% hits. AID 504462, 2011; in the data active = inhibition above about 40%
Target sequence (Q9Y4P1 whole entry, looked up): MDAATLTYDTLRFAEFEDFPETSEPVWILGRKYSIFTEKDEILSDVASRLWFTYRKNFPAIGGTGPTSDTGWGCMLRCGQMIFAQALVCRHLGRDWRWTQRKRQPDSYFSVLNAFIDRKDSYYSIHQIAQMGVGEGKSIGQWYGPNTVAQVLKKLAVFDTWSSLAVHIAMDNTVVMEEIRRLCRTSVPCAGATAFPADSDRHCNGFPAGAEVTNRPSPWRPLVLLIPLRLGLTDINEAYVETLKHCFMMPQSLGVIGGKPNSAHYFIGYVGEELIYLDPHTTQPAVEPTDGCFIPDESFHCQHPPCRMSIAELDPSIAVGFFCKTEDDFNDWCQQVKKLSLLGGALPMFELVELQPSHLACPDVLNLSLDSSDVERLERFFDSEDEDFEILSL
MPTP block – mitochondrial permeability transition pore inhibitors, primary screen, biochemical, isolated mouse mitochondria, absorbance; 360,000 compounds, 1.4% hits; Ca2+ swelling absorbance, 30 min; inhibition, % at 10 µM; AID 602449, 2012;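 active = inhibition of 50% or more, scaled per plate between neutral and stimulator controls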;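 note: 0% = DMSO wells given calcium and 100% = 1 mM EGTA wells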
SMARCA2 act – SMARCA2 (BRM) function activators, primary screen, cell-based, luminescence, high throughput. MG213 cells, MMTV-luciferase reporter, dexamethasone, overnight. activation, % at 9.1 µM. 370,000 compounds, 1% hits. AID 652017, 2013; in the data active = activation above about 7.8%;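 note: 0% = vehicle wells and 100% = reference activator wells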
MC4R ag barr – MC4R agonists recruiting beta-arrestin, primary screen, cell-based, luminescence, agonist arm of biased-ligand search. Melanocortin receptor 4 (Homo sapiens), P32245. U2OS MC4R beta-arrestin complementation; percent of melanotan II response, DMSO zero. activation, % at 8.9 µM. 360,000 compounds, 0.98% hits. AID 540308, 2011;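 active = activation above a per-plate cutoff, the mean activation of sample wells on that plate plus 3 SD, cut at about 8% in these data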
cAMP nonselect – nonselective cAMP signaling inhibitors, parental cells, counter-screen for MC4R biased antagonist project, cell-based, TR-FRET, U2OS, forskolin, triplicate; shares compounds with MC4R antagonist; LANCE TR-FRET; inhibition, % at 6.5 µM; 1,600 compounds, 26% hits;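 active = mean inhibition over triplicates above the low-control well mean plus 3 SD, set per campaign, cut at about 13% in these data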;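 note: signal is single emission at 671 nm which falls as cellular cAMP rises; 0% = forskolin-stimulated wells and 100% = buffer without forskolin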
MC4R cAMP antag – MC4R cAMP antagonists, retest, confirmation, cell-based, TR-FRET | MC4R-expressing cells, MTII-stimulated cAMP | 1,600 compounds, 27% hits | shares compounds with MC4R antagonist | AID 602195, 2012 | inhibition, % at 6.5 µM; in the data active = inhibition above about 29%;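 note: 0% = agonist stimulated wells alone and 100% = agonist stimulated wells plus saturating reference antagonist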
MC4R barr conf – MC4R beta-arrestin agonists, retest, confirmation, cell-based, luminescence, U2OS; 2,400 compounds, 31% hits; shares compounds with MC4R ag barr; U2OS MC4R beta-arrestin recruitment; scaled DMSO 0%, Melanotan II 100%; activation, % at 8.9 µM;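 active = mean activation across replicates above the hit cutoff set in the earlier primary screen, cut at about 8% in these data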
MOR DOR agonist – agonists of MOR-DOR heterodimerization, counter-screen for MC4R biased agonist project, cell-based, luminescence | shares compounds with MC4R ag barr | 2,400 compounds, 5.8% hits | U2OS PathHunter beta-arrestin, beta-gal luminescence; percent of deltorphin B response, DMSO zero | activation, % at 9.2 µM;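 active = mean activation across replicates exceeds the hit threshold derived in the earlier primary screen, cut at about 18% in these data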;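 note: 100% = deltorphin B at 0.9 µM final and 0% = DMSO alone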
MPTP counter – fluorescence retest of MPTP screen hits in isolated mitochondria, single concentration; shares compounds with MPTP block; membrane potential, Rhodamine 123 fluorescence; inhibition, % at 10 µM; 5,000 compounds, 78% hits; in the data active = inhibition above about 22%;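 note: 0% = DMSO vehicle and 100% = positive control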
MPTP swell DR – mitochondrial permeability transition pore inhibitors, dose response, biochemical, absorbance, uHTS hits | 780 compounds, 58% hits | IC50, µM | isolated mitochondria swelling | shares compounds with MPTP block | AID 651561, 2012; in the data active = IC50 below about 20 µM
MPTP cs DR – fluorescent counter-screen in isolated mitochondria, dose response, counter-screen for MPTP inhibitor project, biochemical, fluorescence, uHTS hits. shares compounds with MPTP block. isolated mitochondria counterscreen, fluorescence read-out. IC50, µM. 780 compounds, 49% hits; in the data active = IC50 below about 80 µM
* = called active by the depositor; nt = no result shown; ! = repeats disagree.

SMILES	MC4R antagonist	ATG4B inh	MPTP block	SMARCA2 act	MC4R ag barr	cAMP nonselect	MC4R cAMP antag	MPTP counter	others
C=C1CCc2c([nH]c3ccc(OCC(C)C)cc23)C1=O	45*	1	0	-8	14*	12	32*	nt	MC4R barr conf=13*;MOR DOR agonist=12
Cc1cccc(N2CCN(C(=O)c3ccnn3C)CC2)c1C	3	6	-1	-1	-2	nt	nt	nt
O=S1(=O)c2c(cccc2N2CC[C@@H](O)C2)O[C@H]2CCN1C2	nt	nt	nt	1	nt	nt	nt	nt
O=S1(=O)N[C@@H](Cc2ccccc2)COc2cccc(N3CCCCC3)c21	nt	nt	nt	-4	nt	nt	nt	nt
O=C(/C=C/c1ccc2c(c1)OCO2)N1CCN(c2ccc(Cl)cc2)CC1	29*	5	1	0	13*	-3	-17	nt	MC4R barr conf=2;MOR DOR agonist=4
CCCCOCCCNC(=O)C[C@@H]1C[C@]2(C(=O)OCC)CCC3=C2N(CCC3)C1=O	nt	nt	nt	-1	nt	nt	nt	nt
O=C(COC(=O)c1ccccc1)NC(=O)NC1CCCC1	-1	2	-1	-2	0	nt	nt	nt
O=C(NC(Nc1nc2ccc([N+](=O)[O-])cc2s1)(C(F)(F)F)C(F)(F)F)c1ccccc1Cl	33*	-7	92*	-6	1	6	18	92*
O=C(Nc1ccc2nc(SCc3ccc(Cl)cc3)sc2c1)c1ccccc1C(=O)N1CCOCC1	64*	-12	-7	1	10.0*	30*	66*	nt	MC4R barr conf=24*;MOR DOR agonist=17
CCC(=O)OCCCN1CCC2(CCC(c3ccccc3)CC2)C1=O (stereo not given)	nt	nt	nt	-3	nt	nt	nt	nt
CC1(C)CC(=O)C(C(C2=C(O)CC(C)(C)CC2=O)c2ccc(Br)s2)C(=O)C1 (stereo not given)	39*	30	73*	-3	1	12	12	80*
C/C=C/c1ccc(OCC(=O)OCc2csc(Nc3ccc(C)cc3)n2)c(OC)c1	3	-4	-5	2	-1	nt	nt	nt
CCC(C)Sc1cc(-c2nc3ccc(C)cn3c2NCc2ccccc2)ccc1OC (stereo not given)	47*	8	54*!	-7	-3	27*	78*	105*
O=C(CN(c1cccc(C(F)(F)F)c1)S(=O)(=O)c1ccc(Cl)c([N+](=O)[O-])c1)NCc1ccc(F)cc1	29*	40	74*	-1	1	18*	57*	67*
COc1ccc(S(=O)(=O)/N=C2\C=C(Nc3ccc(O)cc3)C(=O)c3ccccc32)cc1	-41	27	10	-10	-1	nt	nt	nt
Cc1cccc(C)c1NC(=O)CSc1nc(-c2ccco2)cc(C(F)(F)F)n1	5	12	1	-4	1	nt	nt	nt
C/C(CC(=O)Nc1ccc2c(c1)OCO2)=N\NC(=O)c1ccc(N)cc1	-7	0	1	4	2	nt	nt	nt
O=C(c1ccncc1)N1CCC(Oc2cccnc2)CC1	nt	nt	nt	3	nt	nt	nt	nt
CCNC(=O)N(C)[C@H]1C[C@H]2c3[nH]c4cccc(-c5ccc6c(c5)OCO6)c4c3CCN2C[C@H]1[C@H](C)O	nt	nt	nt	4	nt	nt	nt	nt
CC1=CC(=O)C(C(C)C)=C/C1=N/OS(=O)(=O)c1ccccc1	71*	0	96*	-15	31*	36*	91*	92*
Cc1ccc(-c2nnc(Nc3ccc4c(c3)OCO4)c3ccccc23)cc1S(N)(=O)=O	33*	-4	56*	0	2	6	15	-7	MPTP swell DR=>100;MPTP cs DR=>80
CCCCNc1c(-c2ccc(OC)c(SC(C)CC)c2)nc2ccc(C)cn12 (stereo not given)	36*	10	59*!	-2	1	22*	48*	99*
CCOC(=O)[C@@]12CCCC=C1N(CCc1ccc(Cl)cc1)C(=O)[C@H]2CC(=O)N1CCOCC1	nt	nt	nt	-4	nt	nt	nt	nt
NC(=S)N/N=C/c1coc2cc(Br)ccc2c1=O	14	0	9	-5	-2	nt	nt	nt
CC(=O)Nc1cc(-c2ccc(Cl)cc2)[nH]n1	1	-8	0	2	-3	nt	nt	nt
SMILES	MC4R antagonist	ATG4B inh	MPTP block	SMARCA2 act	MC4R ag barr	cAMP nonselect	MC4R cAMP antag	MPTP counter	others
O=C(NCc1ccc(Cl)cc1)c1cc2ccccn2n1	6	9	0	-4	0	nt	nt	nt
CCN(CC)C(=O)CC[C@@H]1CC[C@]2(CCCN(S(=O)(=O)c3ccccc3)C2)O1	nt	nt	nt	-4	nt	nt	nt	nt
C=CCNC(=O)c1ccc2nc(Cc3ccc(OC)cc3)oc2c1	4	4	-1	7	-1	nt	nt	nt
O=C(Nc1ccccc1-c1nc2ccccc2[nH]1)c1ccc(N2C(=O)CCC2=O)cc1	35*	-24	-2	0	10*	-1	27	nt	MC4R barr conf=2;MOR DOR agonist=10
CCc1nnc(NS(=O)(=O)c2ccc(NC(=S)NC(=O)/C=C/c3ccc(C(C)C)cc3)cc2)s1	29*	33	66*	nt	24*	-2	-6	42*	MC4R barr conf=1;MOR DOR agonist=1
Cc1cc(C)n(-c2nc(N(c3ccccc3)c3ccccc3)nc(-n3nc(C)cc3C)n2)n1	62*	0	80*	nt	4	3	-7	2

Screening data: PubChem, several laboratories
